# In ChEMBL document CHEMBL3875170, “2-Methyl-4/5-nitroimidazole derivatives potentiated against sexually transmitted Trichomonas: Design, synthesis, biology and 3D-QSAR study” (Eur J Med Chem, 2016):
# Active and inactive are the calls of the source. The calls are words filed in the database; no cut-off is given here.
# Columns and labels:
# Trichomonas vaginalis [1] = test: Antiparasitic activity against metronidazole sensitive Trichomonas vaginalis ATCC 33592 after 48 hrs by trypan blue exclusion assay; format: functional; conditions: ATCC 33592, 48 h
# Trichomonas vaginalis [2] = test: Antiparasitic activity against metronidazole resistant Trichomonas vaginalis ATCC 50143 after 48 hrs by trypan blue exclusion assay; format: functional; conditions: ATCC 50143, 48 h
# How it was run: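 T. vaginalis trophozoites ([…]), log phase, grown in TYM with 10% FCS, vitamin mix and penicillin/streptomycin at 37 °C. Test agents from DMSO stocks serially diluted in TYM; DMSO/TYM vehicle controls. Anaerobic incubation at 37 °C with microscopic viability checks from 3 to 48 h by trypan blue exclusion. MIC is the lowest concentration killing all cells by 48 h. Repeated three times.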
# [3] = Cytotoxicity against human HeLa cells after 24 hrs by MTT assay; format: toxicity, cell-based
# How it was run: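 HeLa cells seeded at 2 × 10⁴ per well in DMEM with 10% FCS, in triplicate, and held 24 h at 37 °C in 5% CO₂. Exposed to compound dilutions for 24 h; controls received 0.05% DMSO. MTT in PBS pH 7.4 added, formazan dissolved in DMSO, OD540 read. IC50 taken as the concentration killing 50% of cells.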
# [4] = Selectivity index, ratio of IC50 for human HeLa cells to MIC for metronidazole sensitive Trichomonas vaginalis ATCC 33592; format: toxicity, cell-based; conditions: read-out: Selectivity Index
# How it was run: (§1)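 SI is HeLa IC50 divided by parasite MIC. HeLa cells seeded at 2 × 10⁴/well in triplicate in DMEM with 10% FCS, 24 h at 37 °C in 5% CO2. Medium then replaced with compound dilutions (0.05% DMSO controls) for 24 h. Viability by MTT read at OD540; IC50 is the concentration killing 50% of cells. MIC from 48 h trypan blue parasite killing in TYM.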
# [5] = Selectivity index, ratio of IC50 for human HeLa cells to MIC for metronidazole resistant Trichomonas vaginalis ATCC 50143; format: toxicity, cell-based; conditions: read-out: Selectivity Index; how it was run: as §1
# Trichomonas vaginalis [6] = test: Potency index, ratio of metronidazole MIC to compound MIC for metronidazole sensitive Trichomonas vaginalis ATCC 33592; format: functional
# Trichomonas vaginalis [7] = test: Potency index, ratio of metronidazole MIC to compound MIC for metronidazole resistant Trichomonas vaginalis ATCC 50143; format: functional
# Trichomonas vaginalis [8] = test: Antiparasitic activity against Trichomonas vaginalis in po dosed mouse assessed as size of abscess at 50 mg/kg, po administered daily for 7 days measured 7 days post last dose (reference value: 113 mm'2); format: functional
# How it was run: (§2)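 Six-week-old mice inoculated subcutaneously in the left hind flank with 50 µL of 2 × 10⁶ saline-washed trophozoites/mL grown in TYM. Abscess confirmed by palpation at day 7 and by fine-needle biopsy. Oral dosing in gum acacia at 50 or 100 mg/kg daily; controls received vehicle. Abscess size measured longitudinally each day and area calculated; n = 3 per group.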
# Trichomonas vaginalis [9] = test: Antiparasitic activity against Trichomonas vaginalis in po dosed mouse assessed as size of abscess at 50 mg/kg, po administered daily for 5 days measured 5 days post last dose (reference value: 120 mm'2); format: functional; how it was run: as §2
# Trichomonas vaginalis [10] = test: Antiparasitic activity against Trichomonas vaginalis in po dosed mouse assessed as size of abscess at 100 mg/kg, po administered daily for 7 days measured 7 days post last dose (reference value: 113 mm'2); format: functional; how it was run: as §2
# [11] = Cmax in Sprague Dawley rat at 50 mg/kg, po; format: ADME, organism-based; parameters: dose 50 mg/kg, route oral; conditions: in vivo
# How it was run: (§3)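 Overnight-fasted (12–16 h) rats, n = 4 per time point, given a single oral dose of 50 mg/kg as a 12.5 mg/mL suspension in 1% w/v gum acacia and water. Blood sampled at set times up to 24 h; serum stored at −80 °C. Analysis by LC-MS/MS in positive-ion MRM mode with phenacetin as internal standard; parameters derived by non-compartmental analysis. Values are means of four rats.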
# [12] = Tmax in Sprague Dawley rat at 50 mg/kg, po; format: ADME, organism-based; conditions: in vivo; how it was run: as §3
# [13] = Volume of distribution at steady state in Sprague Dawley rat at 50 mg/kg, po; format: ADME, organism-based; conditions: in vivo; how it was run: as §3
# [14] = AUClast in Sprague Dawley rat at 50 mg/kg, po; format: ADME, organism-based; parameters: dose 50 mg/kg, route oral, time 0 - last; conditions: in vivo; how it was run: as §3
# [15] = Half life in Sprague Dawley rat at 50 mg/kg, po; format: ADME, organism-based; conditions: in vivo; how it was run: as §3
# [16] = Clearance in Sprague Dawley rat at 50 mg/kg, po; format: ADME, organism-based; conditions: in vivo; how it was run: as §3
# Trichomonas vaginalis [17] = test: Antiparasitic activity against Trichomonas vaginalis in po dosed mouse assessed as size of abscess at 100 mg/kg, po administered daily for 5 days measured 5 days post last dose (reference value: 120 mm'2); format: functional; how it was run: as §2
# Trichomonas vaginalis [18] = test: Antiparasitic activity against Trichomonas vaginalis assessed as decrease in parasite free thiol levels at MIC after 24 hrs by fluorometric thiol detector-based fluorescence microscopic method; format: functional
# How it was run: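 Cells pelleted (700 × g, 10 min, 4 °C), washed 2–3 times in PBS, then stained 5 min in the dark with fluorometric thiol detector (pre-diluted 100×). Imaged by epifluorescence microscopy, UV-1A filter, with equal exposure times for all samples.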
Structure (SMILES),MIC (Trichomonas vaginalis [1]),MIC (Trichomonas vaginalis [2]),IC50 at 24 h [3],selectivity ratio [4],selectivity ratio [5],Ratio (Trichomonas vaginalis [6]),Ratio (Trichomonas vaginalis [7]),Activity (Trichomonas vaginalis [8]),Activity (Trichomonas vaginalis [9]),Activity (Trichomonas vaginalis [10]),Cmax [11],Tmax [12],Vdss [13],AUClast [14],half-life [15],CL [16],Activity (Trichomonas vaginalis [17]),Activity (Trichomonas vaginalis [18])
Cc1ncc([N+](=O)[O-])n1CC(O)Cn1ccnn1 (racemic),12.4 µM,99.2 µM,> 5 mM,> 416,> 50,<=2.4,<=12.7,,,,,,,,,,,
CCN1CCN(CC(O)Cn2c([N+](=O)[O-])cnc2C)CC1 (racemic),12.1 µM,105 µM,4.94 mM,407,47,<=2.4,<=12.7,,,,,,,,,,,
Cc1ncc([N+](=O)[O-])n1CC(O)CSC(=S)N1CCN(c2cccc(Cl)c2Cl)CC1 (racemic),16 µM,128 µM,1 mM,62,7,<=2.4,<=12.7,,,,,,,,,,,
Cc1ncc([N+](=O)[O-])n1CCO [METRONIDAZOLE],21.1 µM,365 µM,> 5 mM,> 238,> 13,,,1.57 mm2,1 - 5 mm2,,,,,,,,,
Cc1ncc([N+](=O)[O-])n1CC(O)CN1CCN(c2cccc(Cl)c2Cl)CC1 (racemic),18.9 µM,151 µM,> 5 mM,> 265,> 33,<=2.4,<=12.7,,,,,,,,,,,
Cc1ncc([N+](=O)[O-])n1CC(O)CSC(=S)N1CCCC(C)C1 (racemic),17.4 µM,69.8 µM,0.609 mM,35,8,<=2.4,2.5 - 12.6,,,,,,,,,,,
Cc1ncc([N+](=O)[O-])n1CC(O)CSC(=S)N1CCN(C(=O)OC(C)(C)C)CC1 (racemic),17.6 µM,70.2 µM,0.689 mM,39,9,<=2.4,<=12.7,,,,,,,,,,,
Cc1ncc([N+](=O)[O-])n1CC(O)CN1CCN(c2ccccn2)CC1 (racemic),18.1 µM,72.2 µM,1.83 mM,101,25,<=2.4,<=12.7,,,,,,,,,,,
Cc1ncc([N+](=O)[O-])n1CC(O)CSC(=S)N1CCC(Cc2ccccc2)CC1 (racemic),14.4 µM,28.8 µM,1.32 mM,91,45,<=2.4,2.5 - 12.6,,,,,,,,,,,
CCOC(=O)N1CCN(C(=S)SCC(O)Cn2c([N+](=O)[O-])cnc2C)CC1 (racemic),15 µM,60 µM,1.61 mM,107,26,<=2.4,<=12.7,,,,,,,,,,,
Cc1ncc([N+](=O)[O-])n1CC(O)CSC(=S)N1CCN(c2ccccc2F)CC1 (racemic),14.2 µM,56.9 µM,3.24 mM,227,56,<=2.4,<=12.7,,,,,,,,,,,
Cc1ncc([N+](=O)[O-])n1CC(O)CSC(=S)N1CCN(c2cccc(Cl)c2)CC1 (racemic),17.2 µM,68.7 µM,1.08 mM,62,15,<=2.4,<=12.7,,,,,,,,,,,
Cc1ncc([N+](=O)[O-])n1CC(O)CSC(=S)N(C)C (racemic),20.6 µM,82.2 µM,> 5 mM,> 243,> 61,,<=12.7,,,,,,,,,,,
Cc1ncc([N+](=O)[O-])n1CC(O)CN1CCN(c2ccccc2)CC1 (racemic),22.6 µM,181 µM,> 5 mM,> 220,> 27,,<=12.7,,,,,,,,,,,
Cc1ncc([N+](=O)[O-])n1CC(O)CSC(=S)N1CCC(C)CC1 (racemic),17.4 µM,69.8 µM,1.82 mM,104,26,<=2.4,2.5 - 12.6,,,,,,,,,,,
COc1ccccc1N1CCN(CC(O)Cn2c([N+](=O)[O-])cnc2C)CC1 (racemic),33.3 µM,133 µM,4.39 mM,131,33,,<=12.7,,,,,,,,,,,
Cc1ncc([N+](=O)[O-])n1CC(O)Cn1nnc2ccccc21 (racemic),25.9 µM,41.4 µM,4.24 mM,169,103,,<=12.7,,,,,,,,,,,
Cc1ncc([N+](=O)[O-])n1CC(O)CN1C(C)CCCC1C (racemic),42.2 µM,84.5 µM,> 5 mM,> 119,> 59,,<=12.7,,,,,,,,,,,
Cc1ncc([N+](=O)[O-])n1CC(O)CN1CCCC1 (racemic),49.2 µM,197 µM,> 5 mM,> 102,> 25,,<=12.7,,,,,,,,,,,
CCN1CCN(C(=S)SCC(O)Cn2c([N+](=O)[O-])cnc2C)CC1 (racemic),20.9 µM,83.8 µM,> 5 mM,> 250,> 60,,<=12.7,,,,,,,,,,,
CCCCN1CCN(C(=S)SCC(O)Cn2c([N+](=O)[O-])cnc2C)CC1 (racemic),15.6 µM,31.2 µM,1.91 mM,122,61,<=2.4,<=12.7,,,,,,,,,,,
Cc1ncc([N+](=O)[O-])n1CC(O)Cn1cncn1 (racemic),31 µM,99.2 µM,4.97 mM,160,50,,<=12.7,,,,,,,,,,,
Cc1ncc([N+](=O)[O-])n1CC(O)CSC(=S)N1CCN(c2ccccc2)CC1 (racemic),8.55 µM,37.1 µM,> 5 mM,> 584,> 135,2.4,<=12.7,1.55 mm2,1 - 5 mm2,0.785 mm2,35.2 ng/mL,4 h,80.6 L/kg,149.1 ng·h/mL,5 h,272 mL/min/kg,1 - 5 mm2,Active
